Assay results published in ChEMBL document CHEMBL3112575, “N¹,N¹-Dimethyl-N³-(3-(trifluoromethyl)phenethyl)propane-1,3-diamine, a new lead for the treatment of human African trypanosomiasis” (Eur J Med Chem, 2014).

Test system: Trypanosoma brucei brucei
Assay: Antitrypanosomal activity against bloodstream form of Trypanosoma brucei brucei 427 after 48 hrs by Alamar Blue staining based fluorescence assay
Format: functional, organism-based
Conditions: Trypanosoma brucei, 427, 48 h
How it was run: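 Starting inoculum 2×10³ bloodstream-form parasites per well in HMI-9 with 10% FBS, exposed to two-fold serial drug dilutions for 48 h at 37°C, 5% CO₂. Alamar Blue then added, with a further 4 h incubation. Fluorescence read at Ex 544/Em 590. Each plate included drug-free parasite wells and parasite-free, drug-free wells. IC₅₀ from three biological replicates, each the mean of three technical replicates.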

IC50 [µM]	Compound
> 8	C#CCN(CCCN(C)C)CCc1cc(OC)c(Br)cc1Br
> 8	CN(C)CCCNCc1cc(Br)c(O)c(Br)c1
> 8	COc1c(Br)cc(CNCCCN(C)C)cc1Br
> 8	CN(C)CCCNCc1cccc(O)c1
> 8	CN(C)CCCNCc1ccc(O)cc1
> 8	COc1cccc(CNCCCN(C)C)c1
> 8	COc1ccc(CNCCCN(C)C)cc1
0.3	COc1cc(CCNCCCN(C)C)c(Br)cc1Br
4	COc1ccc(Br)c(CCNCCCN(C)C)c1Br
> 8	COc1ccc(CCNCCCN(C)C)cc1Br
> 8	COc1ccc(Br)cc1CCNCCCN(C)C
> 8	COc1cccc(CCNCCCN(C)C)c1
> 8	COc1cc(CCN(CCCN(C)C)C(C)=O)c(Br)cc1Br
4	CN(C)CCCNCCc1ccc2ccccc2c1
> 8	CN(C)CCCNCCc1cccs1
> 8	CN(C)CCCNC1Cc2ccccc2C1
> 8	CN(C)CCCNCCc1ccccc1Br
> 8	CN(C)CCCNCCc1cccc(Br)c1

IC50 [µM]	Compound
> 8	CN(C)CCCNCCc1ccc(Br)cc1
> 8	CN(C)CCCNCCc1ccccc1F
> 8	CN(C)CCCNCCc1cccc(F)c1
> 8	CN(C)CCCNCCc1ccc(F)cc1
> 8	CN(C)CCCNCCc1ccccc1Cl
0.7	CN(C)CCCNCCc1cccc(Cl)c1
> 8	CN(C)CCCNCCc1ccc(Cl)cc1
> 8	COc1ccc(CCNCCCN(C)C)cc1Cl
> 8	CN(C)CCCNCCc1ccc(Cl)c(Cl)c1
> 8	CN(C)CCCNCCc1ccc(Cl)cc1Cl
> 8	CN(C)CCCNCCc1c(Cl)cccc1Cl
> 8	CN(C)CCCNCCc1c(F)cccc1Cl
0.5	CN(C)CCCNCCc1cccc(C(F)(F)F)c1
> 8	CN(C)CCCNCc1c(Br)cc(Br)c(O)c1Br
> 8	COc1c(Br)cc(Br)c(CNCCCN(C)C)c1Br
2.2	CN(C)CCCNCc1cc(O)c(Br)cc1Br
4.6	COc1cc(CNCCCN(C)C)c(Br)cc1Br

Compound	IC50 [µM]
COc1cc(CCNCCCN)c(Br)cc1Br	2
COc1cc(CCNCCCO)c(Br)cc1Br	> 8
C#CCNCCc1cc(OC)c(Br)cc1Br	> 8
C#CCCNCCc1cc(OC)c(Br)cc1Br	> 8
COc1cc(CCN2CCCC2)c(Br)cc1Br	> 8
